Data set [1] deals with MT4. The data set is described as follows: Antiviral activity against PI resistant virus D545701 was determined in MT-4 cell line. Format: functional, cell-based. As to conditions: Homo sapiens. Summed up: (§1)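 Antiviral IC50 measured in MT4 cells infected with the named HIV strain: wild-type HXB2, or the multi-PI-resistant EP13 or D545701.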
Data set [2] relates to MT4. The data set is described as follows: Antiviral activity against PI resistant virus EP13 was determined in MT-4 cell line. The data set is classed as functional, cell-based. As to conditions: Homo sapiens. Summed up:
as §1

The test system of data set [3] is MT4. The data set is described as follows: Antiviral activity against wild-type HIV virus (HXB2) was determined in MT-4 cell line. As to conditions: Homo sapiens. The data set is classed as functional, cell-based. Summed up:
as §1

In data set [4] the target is Human immunodeficiency virus type 1 protease (Human immunodeficiency virus 1, UniProt Q72874). Description: Inhibition of HIV-1 Protease activity.
Data set [5] deals with MT4. The data set is described as follows: Antiviral activity against PI resistant virus D545701 in MT-4 cell line. The data set is classed as functional, cell-based. As to conditions: Homo sapiens. Summed up: as §1
For data set [6], the system named is MT4. Description: Antiviral activity against wild-type HIV virus (HXB2) in MT-4 cell line. Format: functional, cell-based. As to conditions: Homo sapiens. In outline: as §1
The subject of data set [7] is MT4. The data set is described as follows: Antiviral activity against PI resistant virus EP13 in MT-4 cell line. Format: functional, cell-based. As to conditions: Homo sapiens. In outline: as §1
Data set [8] in a line: Oral bioavailability in rat. The data set is classed as ADME, organism-based. As to conditions: in vivo.
Data set [9] in a line: Half life period in rat. As to conditions: in vivo. The data set is classed as ADME, organism-based.

The IC50 is the midpoint of a concentration-inhibition curve. Read a high IC50 as weaker potency. As a reminder, the Ki is a measure of affinity in units of concentration, obtained from inhibition or displacement. Low values mean tighter binding, high ones weaker binding. In general, bioavailability refers to the share of a dose that reaches the circulation, judged against a reference dose that is usually intravenous. A lower bioavailability goes with little systemic uptake. As a reminder, the half-life is how long it takes for the measured level to halve. A high value points to slow decline.

In the case of `CC(C)CN(C[C@@H](O)[C@H](Cc1ccccc1)NC(=O)O[C@H]1CCOC1)S(=O)(=O)c1ccc(N)cc1`, the IC50 in the data set on MT4 [1] is above 1000 nM; in the data set on MT4 [2], 440 nM; with MT4 [3] it was 130 nM. For the same compound, the Ki in [4] turned out to be 0.057 nM.
Consider `COC(=O)NCCCCCC(C)(C)CN(C[C@@H](O)[C@H](Cc1ccccc1)NC(=O)O[C@H]1CO[C@H]2OCC[C@H]21)S(=O)(=O)c1ccc2c(c1)OCO2`, for which the half-inhibitory concentration (IC50) with MT4 [1] was 65 nM; in the data set on MT4 [2] it was 46 nM; in the data set with MT4 [3] it was 5.5 nM. Affinity in [4] was put at a Ki of 0.00012 nM.
Turning to `COC(=O)NCCCC(C)(C)CN(C[C@@H](O)[C@H](Cc1ccccc1)NC(=O)O[C@H]1CO[C@H]2OCC[C@H]21)S(=O)(=O)c1cccc(N)c1`, the IC50 is 100 nM with MT4 [1], 36 nM in the data set with MT4 [2] and 18 nM in the data set with MT4 [3]. The compound further returned a Ki in [4] of 0.00021 nM.
With `COC(=O)NCCCC(C)(C)CN(C[C@@H](O)[C@H](Cc1ccccc1)NC(=O)O[C@H]1CO[C@H]2OCC[C@H]21)S(=O)(=O)c1ccc2c(c1)OCO2`, the values for the IC50 with MT4 [1], in the data set on MT4 [2] and in the data set with MT4 [3] were 66 nM, 38 nM and 4.7 nM, respectively. This compound also yielded a Ki in data set [4] of 0.00052 nM.
Turning to `CC(C)(CCCN)CN(C[C@@H](O)[C@H](Cc1ccccc1)NC(=O)O[C@H]1CO[C@H]2OCC[C@H]21)S(=O)(=O)c1ccc2c(c1)OCO2`, the half-inhibitory concentration (IC50) in the data set with MT4 [5] came to 730 nM; in the data set with MT4 [6], 370 nM; in the data set on MT4 [7] it was 540 nM.
Regarding `CC(=O)NCCCC(C)(C)CN(C[C@@H](O)[C@H](Cc1ccccc1)NC(=O)O[C@H]1CO[C@H]2OCC[C@H]21)S(=O)(=O)c1ccc2c(c1)OCO2`, the IC50 in the data set on MT4 [1] was 120 nM; in the data set with MT4 [2], 30 nM; in the data set with MT4 [3] it was 23 nM.
As for `CNC(=O)NCCCC(C)(C)CN(C[C@@H](O)[C@H](Cc1ccccc1)NC(=O)O[C@H]1CO[C@H]2OCC[C@H]21)S(=O)(=O)c1ccc2c(c1)OCO2`, the results for the 50% inhibitory concentration (IC50) in the data set with MT4 [1], in the data set on MT4 [2] and with MT4 [3] were 200 nM, 110 nM and 38 nM, respectively.
For `CC(C)(CCCNS(C)(=O)=O)CN(C[C@@H](O)[C@H](Cc1ccccc1)NC(=O)O[C@H]1CO[C@H]2OCC[C@H]21)S(=O)(=O)c1ccc2c(c1)OCO2`, in that order: 150 nM, 47 nM and 33 nM.
Consider `COC(=O)NCCC(C)(C)CN(C[C@@H](O)[C@H](Cc1ccccc1)NC(=O)O[C@H]1CO[C@H]2OCC[C@H]21)S(=O)(=O)c1ccc2c(c1)OCO2`, for which the IC50 with MT4 [1] is 40 nM; with MT4 [2], 22 nM; in the data set on MT4 [3] it was 1.4 nM. For the same compound, the inhibitory constant (Ki) in data set [4] was 0.00016 nM.
Compound `COC(=O)NCCCCC(C)(C)CN(C[C@@H](O)[C@H](Cc1ccccc1)NC(=O)O[C@H]1CO[C@H]2OCC[C@H]21)S(=O)(=O)c1ccc2c(c1)OCO2` yielded a bioavailability in data set [8] of 20%. Moreover, the half-life in data set [9] is 1.3 h. For the same compound, the half-inhibitory concentration (IC50) in the data set on MT4 [1] amounted to 9.2 nM; in the data set on MT4 [2], 15 nM; in the data set with MT4 [3] it was 1.6 nM.
Regarding `COC(=O)NCCCC(C)(C)CN(C[C@@H](O)[C@H](Cc1ccccc1)NC(=O)O[C@H]1CO[C@H]2OCC[C@H]21)S(=O)(=O)c1ccc(N)cc1`, the IC50 was determined as 95 nM in the data set with MT4 [5], 31 nM in the data set on MT4 [6] and 46 nM in the data set with MT4 [7]. The inhibition constant (Ki) in data set [4] stood at 0.00026 nM.
For the compound `CC(C)(C)NC(=O)[C@@H]1CN(Cc2cccnc2)CCN1C[C@@H](O)C[C@@H](Cc1ccccc1)C(=O)N[C@H]1c2ccccc2C[C@H]1O`, the IC50 in the data set on MT4 [1] turned out to be 440 nM; with MT4 [2] it was 330 nM; in the data set on MT4 [3], 50 nM.
As for `Cc1c(O)cccc1C(=O)N[C@@H](CSc1ccccc1)[C@H](O)CN1C[C@H]2CCCC[C@H]2C[C@H]1C(=O)NC(C)(C)C`, the IC50 was above 1000 nM with MT4 [1], 450 nM in the data set on MT4 [2] and 320 nM in the data set on MT4 [3].

Values taken from ChEMBL document CHEMBL1138692 (Bioorg Med Chem Lett, 2004).
